The values below come from PubChem BioAssay.

Active and inactive are the calls of the source.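 The calls were made as follows, unless noted: active = inhibition of the reporter signal at or above 50%; inactive = inhibition below 50%.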

Test [1] can be described thus: inhibitors of TNFa-induced NFkB p65 translocation, primary screen, imaging, HUVEC, MLSMR starter and 10KST1 sets (AID 438;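 active = inhibition above 20% together with a positive visual image hit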;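 also: compound added about 3h40 before a 20 min TNFalpha stimulation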;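 as to inhibition: signal is the nuclear over cytoplasmic p65 intensity ratio per well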). The conditions noted are these: HUVEC TNFa-induced p65 nuclear translocation; cell count: measured here: nuclei count (cytotoxicity indicator), at 2.08 µM; inhibition: at 2 µM, stronger effect = higher value, 0% TNFa-plus-vehicle, 100% no-TNFa wells.
Test [2] in a line: inhibitors of mutant huntingtin aggregation, primary screen, imaging, exon1htt(103Q)mCFP cells, high-content imaging (AID 483;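 active = visual image review flags a hit and inhibition of aggregation exceeds 20%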;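 also: compound exposure lasted 3 days before fixation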;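 as to nuclei count: percent of the per-plate median nuclei count of sample wells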). The conditions noted are these: exon1htt(103Q)mCFP cell line, aggregate imaging, at 2 µM; inhibition of aggregation: stronger effect = higher value; nuclei count: measured here: cell count, toxicity.
A short description of test [3]: inhibitors of E-selectin induction by TNFa, primary screen, imaging, HUVEC, immunofluorescence, MLSMR starter and 10KST1 sets (AID 487;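 active = visually confirmed hit in the image check and inhibition above 20%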;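 as to inhibition: signal is fraction of cell area covered by stained E-selectin grains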;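 as to nuclei count: 100% = median nuclei count of all wells on the same plate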). The following applies: HUVEC TNFalpha-induced E-selectin immunofluorescence imaging, at 2 µM; inhibition: stronger effect = higher value; nuclei count: measured here: cell number, toxicity.
In test [4] the target is Voltage-gated potassium channel subunit beta-2 (Rattus norvegicus) (UniProt P62483). Description: KvBeta enzyme negative modulators, primary screen, biochemical, NADPH fluorescence (AID 622;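 active = fluorescence slope higher than the sample average by over 3 SD, cut at about -0.22 in these data, passing the limit was not always enough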;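 also: slope of raw intensity against log time taken from 70 to 1610 s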). The conditions noted are these: recombinant KvBeta, 4-cyanobenzaldehyde reduction, at 10 µM, stronger effect = higher value.
For test [5] the target is unchanged. The test can be described thus: KvBeta positive modulators, primary screen, biochemical, NADPH fluorescence (AID 623;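 active = NADPH fluorescence slope more negative than the mean of all samples by about 3 SD, 99.7% confidence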;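 also: fluorescence intensity change per second fitted from 20 to 320 s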). The following applies: Recombinant KvBeta, NADPH fluorescence decrease slope, 10 min; at 10 µM; stronger effect = lower value.
Test [6] concerns the target Muscarinic acetylcholine receptor M4 (Homo sapiens) (UniProt P08173). Description: compounds altering M4/GIRK thallium flux, either direction, primary screen, M4 allosteric agonist project, cell-based, HEK293 M4/GIRK, BTC-AM (AID 625;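 active = fluorescence slope after compound addition differing from the mean of all tested samples at 99.7% confidence, mostly higher but some lower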;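 also: thallium influx through GIRK channels coupled to M4 in HEK293 cells with BTC-AM dye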). The conditions noted are these: at 10 µM, actives lie on both sides. The essentials:
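Material – HEK293 cells with M4 receptor and GIRK channels · Buffer or medium – pH 7.3 thallium assay buffer · Doses – one dose, 10 µM final · Timing – cells overnight at 37 °C, BTC-AM loading 1 h, reads 2 min total · Measured by – kinetic fluorescence with BTC-AM dye · Controls – carbachol and DMSO controls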

Test [7] is described as follows: inhibitors of Sendai virus-induced IRF3 signaling, primary screen, TLR/RLR signaling modifier project, cell-based, Sendai virus stimulus, luciferase, 10K MLSCN set (AID 602276;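 active = inhibition at or above 50% at 10 µM; inactive = inhibition below 50%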;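 also: firefly luciferase from ISG56 promoter only with Renilla not read in this screen; 0% = Sendai virus plus DMSO and 100% = medium plus DMSO without virus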). The conditions noted are these: HEK293 RL24 IRF3 luciferase reporter, at 10 µM, stronger effect = higher value. (In general: In a reporter assay the amount or activity of a reporter protein is the signal.)

A short description of test [8]: inhibitors of poly I:C-induced TLR3 signaling, primary screen, cell-based, poly I:C stimulus, luciferase, 10K MLSCN set (AID 602277). The following applies: HEK293-TLR3 RL24 IRF3 luciferase reporter, at 10 µM, stronger effect = higher value.

Chain of Voltage-gated potassium channel subunit beta-2 (Rattus norvegicus) (P62483 whole entry, looked up): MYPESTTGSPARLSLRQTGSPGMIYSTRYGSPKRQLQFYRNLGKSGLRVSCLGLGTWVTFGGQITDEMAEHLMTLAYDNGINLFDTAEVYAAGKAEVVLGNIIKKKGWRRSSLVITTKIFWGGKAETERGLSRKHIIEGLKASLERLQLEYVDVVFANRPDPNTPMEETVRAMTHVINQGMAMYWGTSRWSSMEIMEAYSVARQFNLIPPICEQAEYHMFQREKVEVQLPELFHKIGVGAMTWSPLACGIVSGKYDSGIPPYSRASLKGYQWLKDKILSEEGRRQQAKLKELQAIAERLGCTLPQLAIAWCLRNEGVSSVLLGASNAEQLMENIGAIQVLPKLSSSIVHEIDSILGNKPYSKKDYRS
Chain of Muscarinic acetylcholine receptor M4 (Homo sapiens) (P08173 whole entry, looked up): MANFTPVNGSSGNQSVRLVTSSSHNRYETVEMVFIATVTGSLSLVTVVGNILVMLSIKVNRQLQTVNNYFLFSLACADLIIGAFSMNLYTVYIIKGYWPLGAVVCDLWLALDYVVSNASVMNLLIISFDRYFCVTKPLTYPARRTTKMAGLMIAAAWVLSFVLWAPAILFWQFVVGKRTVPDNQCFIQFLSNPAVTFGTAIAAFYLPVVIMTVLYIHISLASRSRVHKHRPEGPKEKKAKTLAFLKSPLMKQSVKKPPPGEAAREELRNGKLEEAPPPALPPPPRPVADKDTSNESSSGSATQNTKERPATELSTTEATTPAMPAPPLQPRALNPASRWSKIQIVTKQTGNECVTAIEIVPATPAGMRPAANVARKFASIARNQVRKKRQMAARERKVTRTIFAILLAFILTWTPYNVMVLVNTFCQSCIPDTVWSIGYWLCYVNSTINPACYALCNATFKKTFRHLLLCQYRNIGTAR

As to `O=C1CC(c2cccc(Cl)c2)CC(O)=C1C=NCCCO` (centres undefined), the cell count in test [1] turned out to be 498. The inhibition in test [1] is -18.1% (inactive); in test [3], 28.3% (inactive); in test [7], 16.7% (inactive); in test [8] it was 20.9% (inactive). The inhibition of aggregation in test [2] is 0.4% (inactive). In addition, the results for the nuclei count in test [2] and in test [3] were 87.3% and 98.3%, respectively. Also, the fluorescence slope in test [4] is -0.393 (inactive); in test [6], 0.00604 (inactive). The NADPH fluorescence slope in test [5] was 4.1e-05 (inactive).

In the case of `O=C(c1cccs1)c1cn(CC(=O)N2CCc3ccccc3C2)c2ccccc12`, the cell count in test [1] was 785. The inhibition was -2.9% (inactive) in test [1], -137% (inactive) in test [3], 11.1% (inactive) in test [7] and 8.88% (inactive) in test [8]. Further, in test [2], the inhibition of aggregation was -15.5% (inactive). The nuclei count worked out at 100% in test [2] and 123% in test [3]. For the same compound, the fluorescence slope in test [4] was -0.519 (inactive); in test [6], 0.00668 (inactive). Moreover, the NADPH fluorescence slope in test [5] was -3.8e-05 (inactive).

For `CCOC(=O)c1c(NC(=O)OC)sc(C(=O)N(C)C)c1C`, the cell count in test [1] was 321. In addition, the inhibition in test [1] was -5.4% (inactive); in test [3], 1.1% (inactive); in test [7], 7.2% (inactive); in test [8], 14.6% (inactive). Besides, in test [2], the inhibition of aggregation was 1.3% (inactive). The nuclei count in test [2] stood at 103%; in test [3], 115%. In addition, the fluorescence slope in test [4] was -0.312 (inactive); in test [6] it was 0.00682 (inactive). Besides, the NADPH fluorescence slope in test [5] was -4.5e-05 (inactive).

With `CCOCCCNC(=O)c1ccc2c(c1)ncn2C1CCCC1`, in test [1], the cell count came to 573. Also, the inhibition in test [1] was -4.8% (inactive); in test [3], -12% (inactive); in test [7] it was -12.4% (inactive); in test [8], -122% (inactive). Also, the inhibition of aggregation in test [2] was -5.5% (inactive). In addition, the nuclei count in test [2] worked out at 100%; in test [3], 94.4%. In addition, the fluorescence slope in test [4] was -0.495 (inactive); in test [6], 0.00159 (inactive). Further, the NADPH fluorescence slope in test [5] was 4.4e-05 (inactive).

For the compound `O=C(c1noc2c1CCc1ccccc1-2)N1CCOCC1`, the cell count in test [1] was determined as 234. The inhibition in test [1] was -5.4% (inactive); in test [3] it was -35.7% (inactive); in test [7], -5.37% (inactive); in test [8], -37.8% (inactive). For the same compound, the inhibition of aggregation in test [2] is 18.9% (inactive). Further, the nuclei count in test [2] amounted to 90.2%; in test [3] it was 120%. Moreover, the results for the fluorescence slope in test [4] and in test [6] were -0.572 (inactive) and 0.0064 (inactive), respectively. In addition, in test [5], the NADPH fluorescence slope was 2.9e-06 (inactive).

In the case of `CCCCCCNS(=O)(=O)c1ccc(Cl)s1`, the cell count in test [1] came to 579. In addition, the inhibition in test [1] was 9.2% (inactive); in test [3], -52.4% (inactive); in test [7] it was 19.6% (inactive); in test [8] it was 22.4% (inactive). Moreover, in test [2], the inhibition of aggregation was -1.2% (inactive). Further, the nuclei count amounted to 102% in test [2] and 89.1% in test [3]. For the same compound, the fluorescence slope in test [4] was -0.492 (inactive); in test [6] it was 0.00433 (inactive). The NADPH fluorescence slope in test [5] is 0.000132 (inactive).

Regarding `CCOC(=O)C1CCN(C(=O)Nc2ccc(Cl)cc2Cl)CC1`, the cell count in test [1] stood at 262. Besides, the inhibition is 0% (inactive) in test [1], -16.8% (inactive) in test [3], 14% (inactive) in test [7] and 1.16% (inactive) in test [8]. In test [2], the inhibition of aggregation is 25.3% (inactive). Further, the nuclei count in test [2] was determined as 89.6%; in test [3], 80.6%. Besides, the fluorescence slope is -0.463 (inactive) in test [4] and 0.00434 (inactive) in test [6]. Further, the NADPH fluorescence slope in test [5] was -4.6e-05 (inactive).

As to `O=C1CCCc2c1cc(C(=O)NCc1ccco1)c(=O)n2-c1ccc(Cl)cc1`, the cell count in test [1] was 220. Besides, the inhibition was 0.8% (inactive) in test [1], 37.1% (inactive) in test [3], 10.8% (inactive) in test [7] and 3.62% (inactive) in test [8]. Moreover, the inhibition of aggregation in test [2] is 5.3% (inactive). Also, the nuclei count in test [2] amounted to 91.5%; in test [3], 80%. Besides, the results for the fluorescence slope in test [4] and in test [6] were -0.52 (inactive) and 0.0047 (inactive), respectively. In test [5], the NADPH fluorescence slope was -5.7e-05 (inactive).

On to `CCOC(=O)c1ccc(NC(=O)NC(C)C2CCCO2)cc1` (centres undefined), for which, in test [1], the cell count worked out at 352. Also, the inhibition in test [1] was -12.3% (inactive); in test [3], -94.9% (inactive); in test [7] it was -13% (inactive); in test [8], 98.6% (active). Also, the inhibition of aggregation in test [2] was -23.9% (inactive). Also, the nuclei count in test [2] turned out to be 101%; in test [3], 86.6%. Besides, the fluorescence slope in test [4] was -0.462 (inactive); in test [6], 0.00652 (inactive). The NADPH fluorescence slope in test [5] is 2e-05 (inactive).

`COCCCNC(=O)c1ccc2c(c1)OCO2`: in test [1], the cell count stood at 391. Besides, the inhibition in test [1] is 1.4% (inactive); in test [3], -36.4% (inactive); in test [7], -10.8% (inactive); in test [8], -37.6% (inactive). Also, the inhibition of aggregation in test [2] was 0.6% (inactive). The nuclei count in test [2] was determined as 107%; in test [3], 108%. The fluorescence slope in test [4] is -0.567 (inactive); in test [6] it was 0.00354 (inactive). Also, the NADPH fluorescence slope in test [5] is -9.1e-05 (inactive).

Take `COC(=O)Nc1ccc(S(=O)(=O)N(C)CC(F)(F)C(F)F)cc1`: the cell count in test [1] amounted to 642. Also, the inhibition was -11.1% (inactive) in test [1], -57.5% (inactive) in test [3], 12% (inactive) in test [7] and 13.7% (inactive) in test [8]. Further, the inhibition of aggregation in test [2] is -5.6% (inactive). Besides, the nuclei count in test [2] turned out to be 114%; in test [3], 86.7%. Further, the fluorescence slope in test [4] was -0.568 (inactive); in test [6], 0.00406 (inactive). The NADPH fluorescence slope in test [5] is 3.2e-05 (inactive).

For `COc1ccc(C(CNC(=O)CN2C(=O)NC3(CC(C)CC(C)(C)C3)C2=O)N2CCOCC2)cc1` (centres undefined), in test [1], the cell count was 427. Also, the inhibition in test [1] is 8.4% (inactive); in test [3] it was -57% (inactive); in test [7], -2.17% (inactive); in test [8] it was -5.07% (inactive). For the same compound, the inhibition of aggregation in test [2] was 13.7% (inactive). Moreover, the nuclei count in test [2] amounted to 97.7%; in test [3], 115%. Moreover, the figures for the fluorescence slope in test [4] and in test [6] were -0.413 (inactive) and 0.00559 (inactive), respectively. Further, the NADPH fluorescence slope in test [5] was 3.8e-05 (inactive).

Regarding `Cc1cc(C)n(-c2nc(C)nc3c2cnn3-c2ccccc2)n1`, the cell count in test [1] came to 427. For the same compound, the inhibition in test [1] was 9.2% (inactive); in test [3] it was -60.5% (inactive); in test [7], 20.1% (inactive); in test [8], 20.4% (inactive). Further, in test [2], the inhibition of aggregation was -20.7% (inactive). Also, the values for the nuclei count in test [2] and in test [3] were 97.3% and 114%, respectively. Besides, the figures for the fluorescence slope in test [4] and in test [6] were -0.564 (inactive) and 0.0087 (inactive), respectively. Moreover, the NADPH fluorescence slope in test [5] is -3.8e-05 (inactive).

`COc1ccc(Cl)cc1Nc1nc(C)cc(=O)[nH]1`: the cell count in test [1] came to 271. Besides, the inhibition in test [1] is -3.7% (inactive); in test [3], 39.6% (inactive); in test [7] it was 16% (inactive); in test [8], 19.5% (inactive). In addition, in test [2], the inhibition of aggregation is 10% (inactive). Moreover, the nuclei count came to 61.7% in test [2] and 44% in test [3]. Besides, the fluorescence slope in test [4] was -0.562 (inactive); in test [6], 0.00528 (inactive). The NADPH fluorescence slope in test [5] is -2.9e-05 (inactive).

The term inhibition denotes the change of the read-out against control, counted positive when it falls.
